From ChEMBL document CHEMBL1146325, “Synthesis and antibacterial activities of new quinolone derivatives utilizing 1-azabicyclo[1.1.0]butane” (2007)
Values after ≈ are worked out from the molar mass of the structure shown.

Assays:
Format in all cases: functional
Moraxella catarrhalis = test: Antibacterial activity against Moraxella catarrhalis by agar dilution method
Summary of the method: (§1)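 Read-out is the minimum inhibitory concentration (MIC), determined by a conventional agar dilution procedure against a panel of Gram-positive and Gram-negative bacteria.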

Escherichia coli [1] = test: Antibacterial activity against Escherichia coli without AcrAB efflux system by agar dilution method
Staphylococcus aureus [2] = test: Antibacterial activity against quinoline-resistant methicillin-resistant Staphylococcus aureus by agar dilution method
Summary of the method: (§2)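 Read-out is the minimum inhibitory concentration (MIC), found by a conventional agar dilution procedure.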

Pseudomonas aeruginosa = test: Antibacterial activity against Pseudomonas aeruginosa by agar dilution method; summary of the method: as §1
Staphylococcus aureus [3] = test: Antibacterial activity against quinoline-susceptible methicillin-resistant Staphylococcus aureus by agar dilution method; summary of the method: as §2
Staphylococcus aureus [4] = test: Antibacterial activity against quinoline-intermediate methicillin-resistant Staphylococcus aureus by agar dilution method; summary of the method: as §2
Escherichia coli [5] = test: Antibacterial activity against Escherichia coli with AcrAB efflux system by agar dilution method
Streptococcus pneumoniae = test: Antibacterial activity against Streptococcus pneumoniae by agar dilution method; summary of the method: as §1
Haemophilus influenzae = test: Antibacterial activity against Haemophilus influenzae by agar dilution method; summary of the method: as §1
Enterococcus faecalis = test: Antibacterial activity against Enterococcus faecalis by agar dilution method; summary of the method: as §1

Row | Structure (SMILES) | MIC (Moraxella catarrhalis) [µg/mL] | MIC (Escherichia coli [1]) [µg/mL] | MIC (Staphylococcus aureus [2]) [µg/mL] | MIC (Pseudomonas aeruginosa) [µg/mL] | MIC (Staphylococcus aureus [3]) [µg/mL] | MIC (Staphylococcus aureus [4]) [µg/mL] | MIC (Escherichia coli [5]) [µg/mL] | MIC (Streptococcus pneumoniae) [µg/mL] | MIC (Haemophilus influenzae) [µg/mL] | MIC (Enterococcus faecalis) [µg/mL]
1 | COc1ccc(NC2CN(c3c(F)cc4c(=O)c(C(=O)O)cn(C5CC5)c4c3F)C2)cc1 | 0.031 (≈ 0.0702 µM) | 0.031 (≈ 0.0702 µM) | 16 (≈ 36.2 µM) | 4 (≈ 9.06 µM) | 0.031 (≈ 0.0702 µM) | 0.25 (≈ 0.566 µM) | 0.25 (≈ 0.566 µM) | 0.063 (≈ 0.143 µM) | ≤ 0.008 | 0.25 (≈ 0.566 µM)
2 | O=C(O)c1cn(C2CC2)c2c(F)c(N3CC(Nc4ccc(Cl)cc4)C3)c(F)cc2c1=O | 0.063 (≈ 0.141 µM) | 0.125 (≈ 0.28 µM) | 16 (≈ 35.9 µM) | > 16 | 0.063 (≈ 0.141 µM) | 1 (≈ 2.24 µM) | 1 (≈ 2.24 µM) | 0.5 (≈ 1.12 µM) | ≤ 0.008 | 1 (≈ 2.24 µM)
3 | Cn1nnnc1Sc1c(F)cc2c(=O)c(C(=O)O)cn(C3CC3)c2c1F | 4 (≈ 10.5 µM) | 1 (≈ 2.64 µM) | > 16 | > 16 | 16 (≈ 42.2 µM) | > 16 | 16 (≈ 42.2 µM) | > 16 | 0.125 (≈ 0.33 µM) | > 16
4 | O=C(O)c1cn(C2CC2)c2c(F)c(N3CC(N(Cc4ccccc4)Cc4ccccc4)C3)c(F)cc2c1=O | > 64 | 64 (≈ 124 µM) | > 64 | > 64 | > 64 | > 64 | > 64 | > 64 | 8 (≈ 15.5 µM) | > 64
5 | O=C(O)c1cn(C2CC2)c2c(F)c(N3CC(Nc4ccccc4)C3)c(F)cc2c1=O | 0.016 (≈ 0.0389 µM) | 0.031 (≈ 0.0754 µM) | 32 (≈ 77.8 µM) | 4 (≈ 9.72 µM) | 0.016 (≈ 0.0389 µM) | 0.5 (≈ 1.22 µM) | 0.25 (≈ 0.608 µM) | 0.25 (≈ 0.608 µM) | ≤ 0.008 | 0.25 (≈ 0.608 µM)
6 | Cn1nnnc1SC1CN(c2c(F)cc3c(=O)c(C(=O)O)cn(C4CC4)c3c2F)C1 | 0.063 (≈ 0.145 µM) | 0.125 (≈ 0.288 µM) | > 32 | 8 (≈ 18.4 µM) | 0.125 (≈ 0.288 µM) | 2 (≈ 4.6 µM) | 1 (≈ 2.3 µM) | 2 (≈ 4.6 µM) | < 0.008 | 1 (≈ 2.3 µM)
7 | O=C(O)c1cn(C2CC2)c2c(F)c(N3CC(Sc4ncccn4)C3)c(F)cc2c1=O | 0.063 (≈ 0.146 µM) | 1 (≈ 2.32 µM) | 32 (≈ 74.3 µM) | 8 (≈ 18.6 µM) | 0.063 (≈ 0.146 µM) | 1 (≈ 2.32 µM) | 1 (≈ 2.32 µM) | 1 (≈ 2.32 µM) | ≤ 0.008 | 0.25 (≈ 0.581 µM)
8 | Cc1ccc(SC2CN(c3c(F)cc4c(=O)c(C(=O)O)cn(C5CC5)c4c3F)C2)cc1 | 2 (≈ 4.52 µM) | 32 (≈ 72.3 µM) | > 32 | > 32 | 2 (≈ 4.52 µM) | 32 (≈ 72.3 µM) | 32 (≈ 72.3 µM) | 32 (≈ 72.3 µM) | 0.25 (≈ 0.565 µM) | 16 (≈ 36.2 µM)
9 | Cc1ccc(NC2CN(c3c(F)cc4c(=O)c(C(=O)O)cn(C5CC5)c4c3F)C2)cc1 | 0.031 (≈ 0.0729 µM) | 0.063 (≈ 0.148 µM) | 16 (≈ 37.6 µM) | 16 (≈ 37.6 µM) | 0.031 (≈ 0.0729 µM) | 0.5 (≈ 1.18 µM) | 0.5 (≈ 1.18 µM) | 0.5 (≈ 1.18 µM) | ≤ 0.008 | 0.5 (≈ 1.18 µM)
10 | O=C(O)c1cn(C2CC2)c2c(F)c(N3CC(Sc4nc5ccccc5o4)C3)c(F)cc2c1=O | 0.5 (≈ 1.07 µM) | 8 (≈ 17 µM) | 32 (≈ 68.2 µM) | > 32 | 1 (≈ 2.13 µM) | 2 (≈ 4.26 µM) | 8 (≈ 17 µM) | 2 (≈ 4.26 µM) | 0.5 (≈ 1.07 µM) | 2 (≈ 4.26 µM)
11 | CCOC(=O)c1ccc(NC2CN(c3c(F)cc4c(=O)c(C(=O)O)cn(C5CC5)c4c3F)C2)cc1 | 0.125 (≈ 0.259 µM) | 0.25 (≈ 0.517 µM) | > 16 | > 16 | 0.031 (≈ 0.0641 µM) | 1 (≈ 2.07 µM) | 2 (≈ 4.14 µM) | 0.125 (≈ 0.259 µM) | ≤ 0.008 | 2 (≈ 4.14 µM)
12 | O=C(O)c1cn(C2CC2)c2c(F)c(N3CC(Sc4nc5ccccc5s4)C3)c(F)cc2c1=O | 0.5 (≈ 1.03 µM) | 8 (≈ 16.5 µM) | 32 (≈ 65.9 µM) | > 32 | 1 (≈ 2.06 µM) | 4 (≈ 8.24 µM) | 8 (≈ 16.5 µM) | 4 (≈ 8.24 µM) | 0.5 (≈ 1.03 µM) | 4 (≈ 8.24 µM)
13 | Cn1cnnc1SC1CN(c2c(F)cc3c(=O)c(C(=O)O)cn(C4CC4)c3c2F)C1 | 0.123 (≈ 0.284 µM) | 0.25 (≈ 0.577 µM) | > 16 | 8 (≈ 18.5 µM) | 0.25 (≈ 0.577 µM) | 4 (≈ 9.23 µM) | 1 (≈ 2.31 µM) | 2 (≈ 4.61 µM) | ≤ 0.008 | 1 (≈ 2.31 µM)
14 | O=C(O)c1cn(C2CC2)c2cc(N3CCNCC3)c(F)cc2c1=O [CIPROFLOXACIN] | 0.063 (≈ 0.19 µM) | ≤ 0.008 | > 64 | – | 1 (≈ 3.02 µM) | – | ≤ 0.008 | 4 (≈ 12.1 µM) | ≤ 0.008 | 2 (≈ 6.04 µM)
15 | COc1c(N2CCNC(C)C2)c(F)cc2c(=O)c(C(=O)O)cn(C3CC3)c12 (stereo not given) [GATIFLOXACIN] | 0.063 (≈ 0.168 µM) | 0.063 (≈ 0.168 µM) | > 128 | 1 (≈ 2.66 µM) | 0.25 (≈ 0.666 µM) | 2 (≈ 5.33 µM) | 0.063 (≈ 0.168 µM) | 0.5 (≈ 1.33 µM) | ≤ 0.008 | 1 (≈ 2.66 µM)
16 | C[C@H]1COc2c(N3CCN(C)CC3)c(F)cc3c(=O)c(C(=O)O)cn1c23.C[C@H]1COc2c(N3CCN(C)CC3)c(F)cc3c(=O)c(C(=O)O)cn1c23.O [LEVOFLOXACIN] | 0.063 | – | > 128 | 0.5 | 0.5 | 4 | – | – | ≤ 0.008 | 2
